Converted amounts (≈) assume the structure as drawn. Non-standard residues stand in square brackets, D forms with d. Residues, ends and D or L forms follow the SMILES beside them. Orn = NCCC[C@H](N)C(=O)O
What was measured:
[1] = system: Pseudomonas aeruginosa; assay: Antibiotic activity against Pseudomonas aeruginosa NBRC 3080 by microplate dilution assay; type: functional
Summary of the method: (§1)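 Minimum inhibitory concentration determined by microplate dilution, inoculum 10⁶ organisms per ml. Strains tested: Bacillus subtilis NBRC 3513, Bacillus megaterium ATCC 19213, Staphylococcus epidermidis NBRC 12933, Staphylococcus aureus NBRC 12732, Pseudomonas aeruginosa NBRC 3080, Escherichia coli NBRC 12734. MIC reported in µg/mL.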

[2] = system: Priestia megaterium; assay: Antibiotic activity against Bacillus megaterium ATCC 19213 by microplate dilution assay; type: functional; summary of the method: as §1
[3] = Cytotoxicity against human red blood cells assessed as hemolysis after 30 mins; type: cell-based; details: erythrocyte, 0.5 h
[4] = system: Staphylococcus epidermidis; assay: Antibiotic activity against Staphylococcus epidermidis NBRC 12933 by microplate dilution assay; type: functional; summary of the method: as §1
[5] = system: Staphylococcus aureus; assay: Antibiotic activity against Staphylococcus aureus NBRC 12732 by microplate dilution assay; type: functional; summary of the method: as §1
[6] = system: Escherichia coli; assay: Antibiotic activity against Escherichia coli NBRC 12734 by microplate dilution assay; type: functional; summary of the method: as §1
[7] = system: Bacillus subtilis; assay: Antibiotic activity against Bacillus subtilis NBRC 3513 by microplate dilution assay; type: functional; summary of the method: as §1

Row | Structure (SMILES) | MIC [1] [µg/mL] | MIC [2] [µg/mL] | Activity [3] | MIC [4] [µg/mL] | MIC [5] [µg/mL] | MIC [6] [µg/mL] | MIC [7] [µg/mL]
1 | CCCC[C@H]1NC(=O)[C@@H]2CCCN2C(=O)[C@@H](Cc2ccccc2)NC(=O)[C@H](CC(C)C)NC(=O)[C@H](CCCN)NC(=O)[C@H](C(C)C)NC(=O)[C@@H](CCCC)NC(=O)[C@@H]2CCCN2C(=O)[C@@H](Cc2ccccc2)NC(=O)[C@H](CC(C)C)NC(=O)[C@H](CCCN)NC(=O)[C@H](C(C)C)NC1=O | 50 (≈ 36.6 µM) | 6.25 (≈ 4.57 µM) | Dose-dependent effect | 6.25 (≈ 4.57 µM) | 3.13 (≈ 2.29 µM) | 100 (≈ 73.1 µM) | 6.25 (≈ 4.57 µM)
2 | CC(C)C[C@@H]1NC(=O)[C@H](CCCN)NC(=O)[C@H](C(C)C)NC(=O)[C@@H](CC(C)C)NC(=O)[C@@H]2CCCN2C(=O)[C@@H](Cc2ccccc2)NC(=O)[C@H](CC(C)C)NC(=O)[C@H](CCCN)NC(=O)[C@H](C(C)C)NC(=O)[C@@H](CC(C)C)NC(=O)[C@@H]2CCCN2C(=O)[C@@H](Cc2ccccc2)NC1=O | 100 (≈ 73.1 µM) | 6.25 (≈ 4.57 µM) | Dose-dependent effect | 12.5 (≈ 9.14 µM) | 12.5 (≈ 9.14 µM) | > 100 | 6.25 (≈ 4.57 µM)
3 | CC(C)C[C@@H]1NC(=O)[C@H](CCCN)NC(=O)[C@H](C(C)C)NC(=O)[C@@H](CCCN)NC(=O)[C@@H]2CCCN2C(=O)[C@@H](Cc2ccccc2)NC(=O)[C@H](CC(C)C)NC(=O)[C@H](CCCN)NC(=O)[C@H](C(C)C)NC(=O)[C@@H](CCCN)NC(=O)[C@@H]2CCCN2C(=O)[C@@H](Cc2ccccc2)NC1=O | 25 (≈ 18.3 µM) | 6.25 (≈ 4.56 µM) | Dose-dependent effect | 6.25 (≈ 4.56 µM) | 6.25 (≈ 4.56 µM) | 25 (≈ 18.3 µM) | 6.25 (≈ 4.56 µM)
4 | CC(C)C[C@@H]1NC(=O)[C@H](CCCN)NC(=O)[C@H](C(C)C)NC(=O)[C@@H](CCC(N)=O)NC(=O)[C@@H]2CCCN2C(=O)[C@@H](Cc2ccccc2)NC(=O)[C@H](CC(C)C)NC(=O)[C@H](CCCN)NC(=O)[C@H](C(C)C)NC(=O)[C@@H](CCC(N)=O)NC(=O)[C@@H]2CCCN2C(=O)[C@@H](Cc2ccccc2)NC1=O | > 100 | 12.5 (≈ 8.94 µM) | Dose-dependent effect | 25 (≈ 17.9 µM) | 25 (≈ 17.9 µM) | > 100 | 12.5 (≈ 8.94 µM)
5 | CC(C)C[C@@H]1NC(=O)[C@H](CCCN)NC(=O)[C@H](C(C)C)NC(=O)[C@@H](CCC(=O)O)NC(=O)[C@@H]2CCCN2C(=O)[C@@H](Cc2ccccc2)NC(=O)[C@H](CC(C)C)NC(=O)[C@H](CCCN)NC(=O)[C@H](C(C)C)NC(=O)[C@@H](CCC(=O)O)NC(=O)[C@@H]2CCCN2C(=O)[C@@H](Cc2ccccc2)NC1=O | > 100 | > 100 | Dose-dependent effect | > 100 | > 100 | > 100 | > 100
6 | CC(C)C[C@@H]1NC(=O)[C@H](CCCN)NC(=O)[C@H](C(C)C)NC(=O)[C@@H](CO)NC(=O)[C@@H]2CCCN2C(=O)[C@@H](Cc2ccccc2)NC(=O)[C@H](CC(C)C)NC(=O)[C@H](CCCN)NC(=O)[C@H](C(C)C)NC(=O)[C@@H](CO)NC(=O)[C@@H]2CCCN2C(=O)[C@@H](Cc2ccccc2)NC1=O | > 100 | > 100 | Dose-dependent effect | > 100 | 100 (≈ 76 µM) | > 100 | > 100
7 | CC(C)C[C@@H]1NC(=O)[C@H](CCCN)NC(=O)[C@H](C(C)C)NC(=O)[C@@H]2CCCN2C(=O)[C@@H](Cc2ccccc2)NC(=O)[C@H](CC(C)C)NC(=O)[C@H](CCCN)NC(=O)[C@H](C(C)C)NC(=O)[C@@H]2CCCN2C(=O)[C@@H](Cc2ccccc2)NC1=O [GRAMICIDIN S] (cyclo(L[dF]PV[Orn]L[dF]PV[Orn])) | 25 (≈ 21.9 µM) | 3.13 (≈ 2.74 µM) | Dose-dependent effect | 3.13 (≈ 2.74 µM) | 3.13 (≈ 2.74 µM) | 25 (≈ 21.9 µM) | 3.13 (≈ 2.74 µM)
8 | CC(C)C[C@@H]1NC(=O)[C@H](CCCN)NC(=O)[C@H](C(C)C)NC(=O)[C@@H](CCCCN)NC(=O)[C@@H]2CCCN2C(=O)[C@@H](Cc2ccccc2)NC(=O)[C@H](CC(C)C)NC(=O)[C@H](CCCN)NC(=O)[C@H](C(C)C)NC(=O)[C@@H](CCCCN)NC(=O)[C@@H]2CCCN2C(=O)[C@@H](Cc2ccccc2)NC1=O | 12.5 (≈ 8.94 µM) | 6.25 (≈ 4.47 µM) | Dose-dependent effect | 6.25 (≈ 4.47 µM) | 6.25 (≈ 4.47 µM) | 25 (≈ 17.9 µM) | 6.25 (≈ 4.47 µM)
9 | CC(C)C[C@@H]1NC(=O)[C@H](CCCN)NC(=O)[C@H](C(C)C)NC(=O)[C@@H](Cc2ccc(O)cc2)NC(=O)[C@@H]2CCCN2C(=O)[C@@H](Cc2ccccc2)NC(=O)[C@H](CC(C)C)NC(=O)[C@H](CCCN)NC(=O)[C@H](C(C)C)NC(=O)[C@@H](Cc2ccc(O)cc2)NC(=O)[C@@H]2CCCN2C(=O)[C@@H](Cc2ccccc2)NC1=O [GRATISIN] | 100 (≈ 68.1 µM) | 6.25 (≈ 4.26 µM) | Dose-dependent effect | 12.5 (≈ 8.52 µM) | 6.25 (≈ 4.26 µM) | 100 (≈ 68.1 µM) | 6.25 (≈ 4.26 µM)
10 | CC(C)C[C@@H]1NC(=O)[C@H](CCCN)NC(=O)[C@H](C(C)C)NC(=O)[C@@H](Cc2ccccc2)NC(=O)[C@@H]2CCCN2C(=O)[C@@H](Cc2ccccc2)NC(=O)[C@H](CC(C)C)NC(=O)[C@H](CCCN)NC(=O)[C@H](C(C)C)NC(=O)[C@@H](Cc2ccccc2)NC(=O)[C@@H]2CCCN2C(=O)[C@@H](Cc2ccccc2)NC1=O | 100 (≈ 69.6 µM) | 6.25 (≈ 4.35 µM) | Dose-dependent effect | 12.5 (≈ 8.71 µM) | 12.5 (≈ 8.71 µM) | > 100 | 6.25 (≈ 4.35 µM)
11 | CC(C)C[C@@H]1NC(=O)[C@H](CCCN)NC(=O)[C@H](C(C)C)NC(=O)[C@@H]([C@H](C)O)NC(=O)[C@@H]2CCCN2C(=O)[C@@H](Cc2ccccc2)NC(=O)[C@H](CC(C)C)NC(=O)[C@H](CCCN)NC(=O)[C@H](C(C)C)NC(=O)[C@@H]([C@H](C)O)NC(=O)[C@@H]2CCCN2C(=O)[C@@H](Cc2ccccc2)NC1=O [listing 1 of 2 here] | > 100 | 100 (≈ 74.4 µM) |  | 100 (≈ 74.4 µM) | 50 (≈ 37.2 µM) | > 100 | 100 (≈ 74.4 µM)
12 | CC(C)C[C@@H]1NC(=O)[C@H](CCCN)NC(=O)[C@H](C(C)C)NC(=O)[C@@H]([C@H](C)O)NC(=O)[C@@H]2CCCN2C(=O)[C@@H](Cc2ccccc2)NC(=O)[C@H](CC(C)C)NC(=O)[C@H](CCCN)NC(=O)[C@H](C(C)C)NC(=O)[C@@H]([C@H](C)O)NC(=O)[C@@H]2CCCN2C(=O)[C@@H](Cc2ccccc2)NC1=O [listing 2 of 2 here] |  |  | Dose-dependent effect |  |  |  | 
13 | CC(C)C[C@@H]1NC(=O)[C@H](CCCN)NC(=O)[C@H](C(C)C)NC(=O)[C@@H](Cc2cnc[nH]2)NC(=O)[C@@H]2CCCN2C(=O)[C@@H](Cc2ccccc2)NC(=O)[C@H](CC(C)C)NC(=O)[C@H](CCCN)NC(=O)[C@H](C(C)C)NC(=O)[C@@H](Cc2cnc[nH]2)NC(=O)[C@@H]2CCCN2C(=O)[C@@H](Cc2ccccc2)NC1=O | > 100 | 12.5 (≈ 8.83 µM) | Dose-dependent effect | 25 (≈ 17.7 µM) | 12.5 (≈ 8.83 µM) | > 100 | 12.5 (≈ 8.83 µM)
14 | CCC[C@H]1NC(=O)[C@@H]2CCCN2C(=O)[C@@H](Cc2ccccc2)NC(=O)[C@H](CC(C)C)NC(=O)[C@H](CCCN)NC(=O)[C@H](C(C)C)NC(=O)[C@@H](CCC)NC(=O)[C@@H]2CCCN2C(=O)[C@@H](Cc2ccccc2)NC(=O)[C@H](CC(C)C)NC(=O)[C@H](CCCN)NC(=O)[C@H](C(C)C)NC1=O | > 100 | 12.5 (≈ 9.33 µM) | Dose-dependent effect | 25 (≈ 18.7 µM) | 12.5 (≈ 9.33 µM) | > 100 | 12.5 (≈ 9.33 µM)
15 | CC(C)C[C@@H]1NC(=O)[C@H](CCCN)NC(=O)[C@H](C(C)C)NC(=O)[C@@H](C)NC(=O)[C@@H]2CCCN2C(=O)[C@@H](Cc2ccccc2)NC(=O)[C@H](CC(C)C)NC(=O)[C@H](CCCN)NC(=O)[C@H](C(C)C)NC(=O)[C@@H](C)NC(=O)[C@@H]2CCCN2C(=O)[C@@H](Cc2ccccc2)NC1=O (cyclo(L[dF]P[dA]V[Orn]L[dF]P[dA]V[Orn])) | > 100 | 12.5 (≈ 9.74 µM) | Dose-dependent effect | 25 (≈ 19.5 µM) | 12.5 (≈ 9.74 µM) | > 100 | 12.5 (≈ 9.74 µM)
